Screens from PubChem.
Sampled rows, rich in hits. Any-hit rate of the full collection: about 1.8%.
M4 PAM – potentiates acetylcholine response at human M4 receptor | P08173 | CHO-K1 hM4/Gqi5, Fluo-8 calcium fluorescence, ACh EC20; 0% = ACh EC20, 100% = maximal ACh | actives 0.4% (n = 360,000) | activation, % at 3 µM | AID 624126;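 active = activation above its plate's cutoff, the mean activation of sample wells plus 3 SD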
M5 ag – CHRM5 agonism in calcium assay; CHO-K1 hM5 cells, Fluo-8 calcium fluorescence; 0% DMSO wells, 100% maximal acetylcholine response; activation, % at 3 µM; actives 0.19% (n = 360,000); AID 624037;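 active = activation above the run's mean over test compounds plus 3 SD, cut at about 23% in these data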;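 also: signal is peak over basal fluorescence ratio across the kinetic read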
Target sequence (P08912 whole entry, looked up): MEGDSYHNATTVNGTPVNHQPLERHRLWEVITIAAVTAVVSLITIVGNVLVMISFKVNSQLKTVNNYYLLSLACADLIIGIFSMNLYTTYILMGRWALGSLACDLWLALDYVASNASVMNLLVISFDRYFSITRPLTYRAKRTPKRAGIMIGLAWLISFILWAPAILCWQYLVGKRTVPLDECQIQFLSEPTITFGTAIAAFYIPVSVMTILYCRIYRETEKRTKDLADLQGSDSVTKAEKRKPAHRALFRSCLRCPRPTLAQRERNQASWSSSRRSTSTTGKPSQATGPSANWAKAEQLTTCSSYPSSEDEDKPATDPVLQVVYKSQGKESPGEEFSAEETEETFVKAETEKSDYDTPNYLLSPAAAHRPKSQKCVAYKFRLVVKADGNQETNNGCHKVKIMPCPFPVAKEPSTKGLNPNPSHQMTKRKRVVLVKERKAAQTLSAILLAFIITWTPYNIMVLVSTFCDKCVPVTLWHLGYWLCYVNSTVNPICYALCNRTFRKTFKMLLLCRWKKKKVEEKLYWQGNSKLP
CHRM5 PAM – potentiates acetylcholine response at human M5 receptor | P08912 | CHO-K1 hM5, Fluo-8 calcium, ACh EC20 PAM; 0% = ACh EC20, 100% = ACh EC100 | activation, % at 3 µM | actives 0.3% (n = 360,000) | AID 624038;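 active = activation above the run cutoff, the mean activation of all test compounds plus 3 SD, cut at about 18% in these data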
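Assay system: CHO-K1 hM5 cells. Also added: acetylcholine at EC20 concentration, added after compound. Dosing: 3 µM, single dose. Times: compound preincubation 140 s before EC20 acetylcholine addition. Signal: Fluo-8 calcium fluorescence. Measure: % activation relative to EC20 and EC100 ACh responses. Repeats: singlicate, one well per test compound.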
M5 antag – blocks acetylcholine activation of human M5 receptor; P08912; CHO-hM5 cells, Fluo-8 calcium fluorescence, ACh EC80; inhibition, % at 3 µM; actives 0.59% (n = 360,000); AID 624040;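 active = inhibition above a per-plate cutoff, the mean of that plate's test compounds plus 3 SD, cut at about 27% in these data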;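 also: 0% = acetylcholine EC80 with DMSO and 100% = DMSO without agonist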
CHRM4 agonist – CHRM4 agonism in calcium assay. CHO-K1 hM4/Gqi5, Fluo-8 calcium fluorescence; vehicle 0%, full acetylcholine response 100%. activation, % at 3 µM. actives 0.14% (n = 360,000);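 active = activation above the run mean over all test wells plus 3 SD, cut at about 32% in these data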;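 also: peak over basal fluorescence ratio per well then scaled between controls; 0% = DMSO wells and 100% = acetylcholine at EC100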
M4 antag – blocks acetylcholine activation of human M4 receptor; AID 624125; P08173; actives 0.73% (n = 360,000); inhibition, % at 3 µM; CHO-hM4 cells, ACh EC80, Fluo-8 calcium fluorescence;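 active = inhibition above its plate's cutoff, the mean inhibition of sample wells plus 3 SD, cut at about 27% in these data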;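 also: 0% = acetylcholine EC80 with DMSO and 100% = DMSO without agonist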
The depositor's hits bear a star.

SMILES | M4 PAM | M5 ag | CHRM5 PAM | M5 antag | CHRM4 agonist | M4 antag
CCC(c1nc2ccccc2[nH]1)n1c(=O)c(-c2cccnc2)nc2ccccc21 (configuration not stated) | -2 | 0 | 2 | 2 | -2 | 13
O=C(CCNS(=O)(=O)c1ccccc1)NCC1CCCCC1 | 21* | 2 | -4 | 2 | 1 | 0
Clc1ccccc1OCCNc1nc(NCC2CC2)nc2ccsc12 | -9 | 4 | -18 | 30* | 15 | 13
CC1CCCC(C)N1C(=O)COC(=O)CNS(=O)(=O)c1ccc2ccccc2c1 (configuration not stated) | -5 | 5 | -6 | 14 | 6 | 9
Cc1ccc(Nc2nc(NCc3ccccc3)nc3ccsc23)c(C)c1 | -15 | 12 | -23 | 32* | 39* | 57*
CCc1ccc(CNc2ccc3c(c2)ncn3C(C)(C)C)cc1 | -2 | -5 | -11 | 9 | 4 | -18
COc1ccc(OC)c(C2=NS(=O)(=O)N(C)C(C(=O)Nc3cccc(C(C)=O)c3)=C2)c1 | -11 | -2 | -7 | 6 | 12 | 11
Cn1cnnc1SCCC(=O)Nc1ccccc1 | 38* | 7 | 3 | -2 | 1 | 7
NC(=O)CC(NC(=O)Cc1cccc2ccccc12)c1ccc(NC2CC3CCC2C3)c([N+](=O)[O-])c1 (configuration not stated) | 10 | 5 | 19* | -7 | -1 | 0
COc1cc(/C=C/C(=O)/C=C(O)/C=C/c2ccc(O)c(OC)c2)ccc1O | -12 | 39* | -18 | 37* | 44* | 32*
CC(C)CSC1=NSC2=NC(=O)/C(=C\c3coc4ccccc4c3=O)C(=N)N12 | -21 | 168* | -23 | 68* | 89* | 52*
CCOC(=O)C1(CCCc2ccccc2)CCN(C2CCSCC2)CC1 | -20 | -11 | -21 | 30* | 3 | 8
CCOC(=O)C[C@H]1c2cc(F)ccc2S(=O)(=O)N1C1CCCC1 | 11 | -1 | 11 | -2 | 1 | -4
O=C(CCC(=O)N1CCN(c2ccc(F)cc2)CC1)c1ccc(Cl)cc1 | -5 | 1 | -5 | 3 | 7 | -8
CC(C)(C)OC(=O)NCc1ccc(CNC(=O)c2nc[nH]c2C(=O)NCc2ccc(CNC(=O)OC(C)(C)C)cc2)cc1 | -4 | 5 | -10 | 1 | 8 | 2
CCCOc1nnnn1-c1ccccc1 | 19* | -1 | 6 | 0 | 0 | -4
COc1ccc(OC)c(S(=O)(=O)N2CCCC(C)C2)c1 (configuration not stated) | 28* | -2 | 10 | -10 | 0 | -6
O=C(Nc1nc(-c2ccc(F)c(F)c2)cs1)c1cc([N+](=O)[O-])ccc1N1CCOCC1 | 7 | 0 | -2 | 3 | 0 | -2
Cc1ccc(C2CC(=O)c3cnc(NC(=O)c4ccco4)nc3C2)cc1 (configuration not stated) | 15* | -1 | 22* | 0 | 3 | -14
CCOCc1c(C(=O)NCC(c2ccco2)N2CCCC2)oc2ccccc12 (configuration not stated) | -6 | -7 | -4 | 3 | 0 | 9
CCOc1cc(-c2noc(CCC(=O)NCC3CCCO3)n2)ccc1OC (configuration not stated) | 1 | -3 | -4 | -2 | 1 | 0
CCOc1ccc(S(=O)(=O)NC(Cc2cnc[nH]2)C(=O)O)cc1 (configuration not stated) | 21* | 5 | 9 | 5 | 3 | -6
CC(OC(=O)CCCN=C1NS(=O)(=O)c2ccccc21)C(=O)c1ccccc1 (configuration not stated) | 3 | 26* | -1 | 2 | 18 | -11
CC[C@@H](C)[C@@H]1CN([C@@H](C)CN2CCC[C@H]2CN2C(N)=NC[C@@H]2Cc2ccccc2)C(=N)N1CCCC1CCCC1 | -15 | -11 | -41 | 5 | 0 | 65*
CCN(CC(=O)Nc1ccc(OC)cc1)C(=O)Cc1ccsc1 | 22* | 2 | -1 | -5 | 1 | -23
COc1ccc(CNC(=O)CNC(C)c2ccc(F)cc2)cc1 (configuration not stated) | -18 | -2 | -2 | 0 | 2 | 53*
CC(C)n1c(/N=C/c2ccccc2O)nc2ccccc21 | 0 | 0 | 21* | -9 | 1 | -8
COCCNS(=O)(=O)c1ccc2c(c1)C(=NO)c1cc(S(=O)(=O)NCCOC)ccc1-2 | 8 | 4 | 2 | 9 | 2 | 0
